Test results from ChEMBL document CHEMBL3817731, “Synthesis and investigation of novel benzimidazole derivatives as antifungal agents” (Bioorg Med Chem, 2016).
The source made the active and inactive calls.

Columns and labels:
Candida albicans [1] = assay: Antifungal activity against Candida albicans ATCC 64124 after 48 hrs by CLSI M27-A3 method; format: functional; conditions: ATCC 64124, 48 h
Candida albicans [2] = assay: Antifungal activity against Candida albicans ATCC MYA-2876 after 48 hrs by CLSI M27-A3 method; format: functional; conditions: ATCC MYA-2876, 48 h
Candida albicans [3] = assay: Antifungal activity against Candida albicans ATCC MYA-90819 after 48 hrs by CLSI M27-A3 method; format: functional; conditions: ATCC MYA-90819, 48 h
Candida albicans [4] = assay: Antifungal activity against Candida albicans ATCC MYA-2310 after 48 hrs by CLSI M27-A3 method; format: functional; conditions: ATCC MYA-2310, 48 h
Candida albicans [5] = assay: Antifungal activity against Candida albicans ATCC MYA-1237 after 48 hrs by CLSI M27-A3 method; format: functional; conditions: ATCC MYA-1237, 48 h
Candida albicans [6] = assay: Antifungal activity against Candida albicans ATCC 10231 after 48 hrs by CLSI M27-A3 method; format: functional; conditions: ATCC 10231, 48 h
Candida albicans [7] = assay: Antifungal activity against Candida albicans ATCC MYA-1003 after 48 hrs by CLSI M27-A3 method; format: functional; conditions: ATCC MYA-1003, 48 h
Nakaseomyces glabratus = assay: Antifungal activity against Candida glabrata ATCC 2001 after 48 hrs by CLSI M27-A3 method; format: functional; conditions: CBS 138, 48 h
Pichia kudriavzevii = assay: Antifungal activity against Candida krusei ATCC 6258 after 48 hrs by CLSI M27-A3 method; format: functional; conditions: ATCC 6258, 48 h
Candida parapsilosis = assay: Antifungal activity against Candida parapsilosis ATCC 22019 after 48 hrs by CLSI M27-A3 method; format: functional; conditions: Lodderomyces parapsilosis, ATCC 22019, 48 h
Aspergillus terreus = assay: Antifungal activity against Aspergillus terreus ATCC MYA3633 after 48 hrs by CLSI M38-A2 method; format: functional; conditions: ATCC MYA3633, 48 h
Candida albicans [8] = assay: Fungicidal activity against Candida albicans ATCC 64124 assessed as reduction in fungal population at MIC after 9 hrs by time kill assay; format: functional
Candida albicans [9] = assay: Fungicidal activity against Candida albicans ATCC 64124 assessed as reduction in fungal population at 2 times MIC after 24 to 48 hrs by time kill assay; format: functional
Candida albicans [10] = assay: Induction of ROS production in Candida albicans ATCC 10231 at 1 to 2 times MIC after 1 hr by DCFH-DA probe based fluorescence microscopy; format: functional, organism-based
Aspergillus flavus = assay: Antifungal activity against Aspergillus flavus ATCC MYA-3631 after 48 hrs by CLSI M38-A2 method; format: functional; conditions: ATCC MYA-3631, 48 h
Aspergillus nidulans = assay: Antifungal activity against Aspergillus nidulans ATCC 38163 after 48 hrs by CLSI M38-A2 method; format: functional; conditions: ATCC 38163, 48 h
Candida albicans [11] = assay: Fungistatic activity against Candida albicans ATCC 64124 assessed as reduction in fungal population at MIC upto 24 hrs by time kill assay; format: functional, organism-based
A549 = assay: Cytotoxicity against human A549 cells assessed as reduction in cell survival after 24 hrs by resazurin assay; format: cell-based; conditions: A549, 24 h
How it was run: (§1)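 Human A549 cells treated 24 h; BEAS 2B cells treated 6 h or 24 h. DMSO-treated cells served as negative control and Triton X-treated cells as positive control. Read-out was cell survival.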

[12] = Cytotoxicity against human BEAS2B cells assessed as reduction in cell survival after 6 hrs by resazurin assay; format: cell-based; conditions: beas-2b; how it was run: as §1
[13] = Cytotoxicity against human BEAS2B cells assessed as reduction in cell survival after 24 hrs by resazurin assay; format: cell-based; conditions: BEAS-2B; how it was run: as §1
Candida albicans [14] = assay: Fungistatic activity against Candida albicans ATCC 64124 assessed as reduction in fungal population at MIC after 24 hrs by time kill assay
Candida albicans [15] = assay: Induction of ROS production in Candida albicans ATCC 10231 at 8 to 16 ug/ml after 1 hr by DCFH-DA probe based fluorescence microscopy; format: functional, organism-based
How it was run: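 C. albicans ATCC 10231 yeast cells exposed to drug at 8 and 16 µg/mL for 1 h at 35 °C, alongside untreated and AmB controls. Cells were then stained with DCFH-DA (20 µg/mL) for 30 min in the dark. Intracellular ROS was visualised by fluorescence microscopy.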

C[C@@H]1[C@H](O)[C@@H](C)/C=C/C=C/C=C/C=C/C=C/C=C/C=C/[C@H](O[C@@H]2O[C@H](C)[C@@H](O)[C@H](N)[C@@H]2O)C[C@@H]2O[C@](O)(C[C@@H](O)C[C@@H](O)[C@H](O)CC[C@@H](O)C[C@@H](O)CC(=O)O[C@H]1C)C[C@H](O)[C@H]2C(=O)O [AMPHOTERICIN B]
3.9 µg/mL: MIC (Candida albicans [1]) | MIC (Candida albicans [5]) | MIC (Candida albicans [6]) | MIC (Candida albicans [7]) | MIC (Pichia kudriavzevii) | MIC (Aspergillus terreus)
1.95 µg/mL: MIC (Candida albicans [2]) | MIC (Candida albicans [4]) | MIC (Nakaseomyces glabratus) | MIC (Candida parapsilosis)
0.975 µg/mL: MIC (Candida albicans [3])
active: Activity (Candida albicans [8]) | Activity (Candida albicans [9]) | Activity (Candida albicans [10])

CCOc1ccc(-c2nc3cc(-c4nc5cc(N6CCN(C)CC6)ccc5[nH]4)ccc3[nH]2)cc1
Non-toxic: Activity [12]
1.95 µg/mL: IC50 [13]
31.2 µg/mL: MIC (Aspergillus flavus)
15.6 µg/mL: MIC (Candida albicans [7])
3.9 µg/mL: MIC (Candida parapsilosis) | MIC (Aspergillus nidulans)
7.8 µg/mL: MIC (Candida albicans [1]) | MIC (Candida albicans [2]) | MIC (Candida albicans [3]) | MIC (Candida albicans [4]) | MIC (Candida albicans [5]) | MIC (Candida albicans [6]) | MIC (Nakaseomyces glabratus) | MIC (Pichia kudriavzevii) | MIC (Aspergillus terreus)
5 log10CFU: Activity (Candida albicans [9])
0.98 µg/mL: IC50 (A549)
active: Activity (Candida albicans [11]) | Activity (Candida albicans [10])
1 log10CFU: Activity (Candida albicans [14])

CCCCCCCCCCCCN1CCN(c2ccc3nc(-c4ccc5nc(-c6ccc(O)cc6)[nH]c5c4)[nH]c3c2)CC1
> 31.2 µg/mL: MIC (Candida albicans [1]) | MIC (Candida albicans [2]) | MIC (Candida albicans [3]) | MIC (Candida albicans [4]) | MIC (Candida albicans [5]) | MIC (Candida albicans [6]) | MIC (Candida albicans [7]) | MIC (Nakaseomyces glabratus) | MIC (Pichia kudriavzevii) | MIC (Candida parapsilosis) | MIC (Aspergillus flavus) | MIC (Aspergillus nidulans) | MIC (Aspergillus terreus)
inactive: Activity (Candida albicans [15])
